Reference: ChEMBL document CHEMBL3596131, “Discovery of a novel trans-1,4-dioxycyclohexane GPR119 agonist series” (Bioorg Med Chem Lett, 2015)
pEC50, pIC50: −log10 of the molar value. The source made the active and inactive calls. The rule behind the calls is not given here.

Assays:
Rattus norvegicus [1] = assay: Antidiabetic activity in Zucker diabetic fatty rat assessed as fed glucose lowering effect at 1 to 10 mg/kg, qd administered over 4 weeks measured after 2 weeks of treatment; type: functional, organism-based
In short: (§1)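 Chronic study in ZDF rats: once-daily dosing at 1, 3 or 10 mg/kg for 4 weeks, vehicle 0.5% methylcellulose; fed glucose and body weight tracked at dosing times, HbA1c measured on day 28 relative to vehicle.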

[2] = target: Voltage-gated inwardly rectifying potassium channel KCNH2 (Homo sapiens, UniProt Q12809); assay: Inhibition of human ERG by patch clamp assay
Chain of Voltage-gated inwardly rectifying potassium channel KCNH2 (Q12809 whole entry): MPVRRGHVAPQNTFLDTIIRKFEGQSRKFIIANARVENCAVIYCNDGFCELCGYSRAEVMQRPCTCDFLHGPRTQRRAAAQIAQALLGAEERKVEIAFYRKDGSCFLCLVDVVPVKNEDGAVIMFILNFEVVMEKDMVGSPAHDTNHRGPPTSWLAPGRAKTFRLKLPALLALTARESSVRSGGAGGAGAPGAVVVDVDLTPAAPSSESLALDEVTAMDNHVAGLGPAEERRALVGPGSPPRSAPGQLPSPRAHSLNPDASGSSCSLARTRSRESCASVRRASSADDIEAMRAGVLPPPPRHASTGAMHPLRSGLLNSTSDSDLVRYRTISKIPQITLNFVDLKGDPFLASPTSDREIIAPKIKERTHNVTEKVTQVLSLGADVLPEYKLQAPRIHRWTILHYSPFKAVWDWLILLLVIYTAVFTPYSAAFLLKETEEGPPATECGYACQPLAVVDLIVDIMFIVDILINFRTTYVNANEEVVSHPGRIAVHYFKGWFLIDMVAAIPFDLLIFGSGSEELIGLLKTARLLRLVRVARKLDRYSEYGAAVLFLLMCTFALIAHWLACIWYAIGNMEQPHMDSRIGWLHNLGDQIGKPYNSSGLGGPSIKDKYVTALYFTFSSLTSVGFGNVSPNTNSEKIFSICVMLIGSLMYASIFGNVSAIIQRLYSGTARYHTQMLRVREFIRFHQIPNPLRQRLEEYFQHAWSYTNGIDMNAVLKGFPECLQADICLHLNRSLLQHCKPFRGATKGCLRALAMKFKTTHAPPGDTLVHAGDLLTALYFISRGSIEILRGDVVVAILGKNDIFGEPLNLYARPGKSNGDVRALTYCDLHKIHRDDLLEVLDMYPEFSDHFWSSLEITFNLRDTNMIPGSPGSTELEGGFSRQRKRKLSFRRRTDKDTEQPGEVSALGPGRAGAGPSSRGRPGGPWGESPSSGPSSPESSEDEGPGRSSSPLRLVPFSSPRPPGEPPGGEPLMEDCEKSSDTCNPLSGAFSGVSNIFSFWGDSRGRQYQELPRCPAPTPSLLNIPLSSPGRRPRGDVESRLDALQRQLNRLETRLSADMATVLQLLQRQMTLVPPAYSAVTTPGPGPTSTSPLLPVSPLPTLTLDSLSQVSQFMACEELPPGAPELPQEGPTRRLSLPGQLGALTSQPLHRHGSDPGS

[3] = Plasma concentration in Sprague-Dawley rat at 2 mg/kg, po measured at 2 hrs; type: ADME, organism-based
In short: (§2)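 Abbreviated CNS study in male SD rats given 2 mg/kg orally in 20% hp-β-CD; brain (ng/g) and plasma (ng/mL) levels sampled at 2 h post-dose, brain/plasma ratio calculated.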

Rattus norvegicus [4] = assay: Antidiabetic activity in Zucker diabetic fatty rat assessed as decrease in HbA1C level at 3 mg/kg, qd administered over 4 weeks measured on day 28 post last dose relative to vehicle-treated control; type: functional; set-up: scale not given: the % may be the effect or the level left; in short: as §1
[5] = target: T1, Glucose-dependent insulinotropic receptor (Rattus norvegicus) (UniProt Q7TQN8); assay: Agonist activity at rat GPR119 by HTRF cAMP assay relative to AR231453; type: functional
T1 sequence (whole entry): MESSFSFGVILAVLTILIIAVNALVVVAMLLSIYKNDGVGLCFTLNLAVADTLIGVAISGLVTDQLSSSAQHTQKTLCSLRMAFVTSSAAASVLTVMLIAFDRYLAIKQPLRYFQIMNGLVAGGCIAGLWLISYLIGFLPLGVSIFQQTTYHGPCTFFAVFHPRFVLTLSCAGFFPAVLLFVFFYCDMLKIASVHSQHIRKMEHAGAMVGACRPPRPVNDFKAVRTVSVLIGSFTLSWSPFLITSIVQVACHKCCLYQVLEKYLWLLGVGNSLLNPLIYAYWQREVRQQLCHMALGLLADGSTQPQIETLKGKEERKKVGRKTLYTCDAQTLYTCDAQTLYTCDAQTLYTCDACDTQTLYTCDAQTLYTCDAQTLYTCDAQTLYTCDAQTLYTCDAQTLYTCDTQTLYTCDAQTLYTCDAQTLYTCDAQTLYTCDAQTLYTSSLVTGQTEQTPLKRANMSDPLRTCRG

[6] = Plasma protein binding in mouse; type: ADME, organism-based; conditions: read-out: PPB (converted)
[7] = Ratio of drug level in brain to plasma in Sprague-Dawley rat at 2 mg/kg, po measured at 2 hrs; type: ADME, organism-based; conditions: read-out: BPR; in short: as §2
Rattus norvegicus [8] = assay: Antidiabetic activity in Zucker diabetic fatty rat assessed as suppression of plasma glucose AUC at 10 mg/kg administered 60 mins prior to glucose challenge by OGTT relative to vehicle-treated control; type: functional
[9] = Agonist activity at monkey GPR119 by HTRF cAMP assay; set-up: species or system Macaca mulatta
Rattus norvegicus [10] = assay: Antidiabetic activity in Zucker diabetic fatty rat assessed as decrease in HbA1C level at 10 mg/kg, qd administered over 4 weeks measured on day 28 post last dose relative to vehicle-treated control; type: functional; set-up: scale not given: the % may be the effect or the level left; in short: as §1
[11] = Oral bioavailability in Sprague-Dawley rat at 2 mg/kg; type: ADME, organism-based; conditions: in vivo
In short: (§3)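 Male Sprague-Dawley rats; 2 mg/kg IV and 2 mg/kg PO in 20% hp-β-CD; clearance, Vss, terminal t1/2, Cmax, AUClast and oral bioavailability derived.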

[12] = target: T2, Glucose-dependent insulinotropic receptor (Homo sapiens, UniProt Q8TDV5); assay: Agonist activity at human GPR119 by serum shift assay
T2 sequence (Q8TDV5 whole entry): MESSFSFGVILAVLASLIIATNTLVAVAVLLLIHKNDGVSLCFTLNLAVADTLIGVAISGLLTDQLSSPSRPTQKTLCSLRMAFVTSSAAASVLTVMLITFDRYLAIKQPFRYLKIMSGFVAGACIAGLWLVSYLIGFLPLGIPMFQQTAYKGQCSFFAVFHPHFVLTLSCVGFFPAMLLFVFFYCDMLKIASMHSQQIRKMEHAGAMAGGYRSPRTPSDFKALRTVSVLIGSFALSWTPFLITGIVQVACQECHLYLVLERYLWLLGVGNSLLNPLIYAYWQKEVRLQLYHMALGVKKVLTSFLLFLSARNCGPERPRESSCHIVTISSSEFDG
In short: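 HTRF cAMP read-out with cells plated overnight; growth medium swapped for fetal bovine serum-containing medium. Compounds serially diluted in DMSO, then in PBS with IBMX and 0.1% BSA to 2× concentration (1% DMSO) before addition. Potency compared with and without serum.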

[13] = target: T3, Glucose-dependent insulinotropic receptor (Homo sapiens) (UniProt Q8TDV5); assay: Agonist activity at human GPR119 by HTRF cAMP assay relative to AR231453; type: functional
T3 sequence (whole entry): T2 sequence (Q8TDV5 whole entry)

Rattus norvegicus [14] = assay: Antidiabetic activity in Zucker diabetic fatty rat assessed as decrease in HbA1C level administered as qd over 4 weeks measured on day 28 post last dose; type: functional, organism-based; in short: as §1
Mus musculus [15] = assay: Antidiabetic activity in normoglycemic 129SVE mouse assessed as suppression of plasma glucose AUC at 1 to 10 mg/kg, po administered 30 mins prior to glucose challenge measured over 120 mins by OGTT relative to vehicle-treated control; type: functional
Cytochrome P450 1A2 = target: T4, Cytochrome P450 1A2 (Homo sapiens, UniProt P05177); assay: Inhibition of CYP1A2 in human liver microsomes; type: ADME
T4 sequence (P05177 whole entry): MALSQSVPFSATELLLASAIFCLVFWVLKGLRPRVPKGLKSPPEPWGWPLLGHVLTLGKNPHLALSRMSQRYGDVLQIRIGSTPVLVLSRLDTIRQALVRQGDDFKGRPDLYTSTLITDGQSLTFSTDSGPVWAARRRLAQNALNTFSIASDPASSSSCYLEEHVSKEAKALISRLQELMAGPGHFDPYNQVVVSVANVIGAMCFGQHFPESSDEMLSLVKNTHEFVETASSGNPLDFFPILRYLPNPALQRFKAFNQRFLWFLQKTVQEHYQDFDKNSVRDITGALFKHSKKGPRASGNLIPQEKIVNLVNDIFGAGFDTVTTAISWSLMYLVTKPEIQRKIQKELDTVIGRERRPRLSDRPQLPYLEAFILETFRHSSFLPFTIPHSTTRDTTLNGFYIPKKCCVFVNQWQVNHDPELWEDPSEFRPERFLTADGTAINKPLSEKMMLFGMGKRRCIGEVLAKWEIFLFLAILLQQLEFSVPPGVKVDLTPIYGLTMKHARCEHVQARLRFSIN

Mus musculus [16] = assay: In vivo activation of GPR119 in normoglycemic 129SVE mouse assessed as increase in GIP level in plasma at 3 to 30 mg/kg, po measured after 45 mins relative to vehicle-treated control; type: functional, organism-based
In short: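 Normoglycemic male 129SVE mice dosed orally (3 and 30 mg/kg); plasma GIP measured 45 min after dosing versus vehicle-treated controls; AR231453 at 30 mg/kg as reference agonist.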

[17] = Half life in rat liver microsomes; type: ADME
[18] = AUClast in Sprague-Dawley rat at 2 mg/kg, iv and po; type: ADME, organism-based; conditions: in vivo; in short: as §3
[19] = Plasma protein binding in human; type: ADME, cell-free; conditions: read-out: PPB (converted)
Rattus norvegicus [20] = assay: Antidiabetic activity in Zucker diabetic fatty rat assessed as suppression of plasma glucose AUC administered 60 mins prior to glucose challenge by OGTT; type: functional, organism-based
[21] = Half life in human liver microsomes; type: ADME

concentration at 2 h [3]: 841 ng/mL
Emax [5]: 120%
fraction unbound [6]: 0.065
Kp at 2 h [7]: 0.98
pEC50 [9]: 8.47
bioavailability [11]: 100%
pEC50 [12]: 7.42
Emax [13]: 106%
INH (Cytochrome P450 1A2): > 50 µM
half-life [17]: > 1 h
AUC(0-t) [18]: 5210 ng·h/mL
fraction unbound [19]: 0.025
half-life [21]: > 1 h
Structure (SMILES): C[C@@H](OC(=O)N1CCC(O[C@H]2CC[C@H](Oc3cnc(S(C)(=O)=O)cn3)CC2)CC1)C(F)(F)F
Activity (Rattus norvegicus [1]): Active
pIC50 [2]: < 4.52
Activity (Rattus norvegicus [4]): 1.85%
Activity (Rattus norvegicus [8]): 58%
Activity (Rattus norvegicus [10]): 2.58%
Activity (Rattus norvegicus [14]): Dose-dependent effect
Activity (Mus musculus [15]): 40%
Activity (Mus musculus [16]): Active
Activity (Rattus norvegicus [20]): Dose-dependent effect
